Compound activity deposited in PubChem BioAssay by several laboratories.
A selection: hits, their analogues and other compounds. The true share with any hit is near 9.4%.
Mdm2 MdmX PPI: inhibitors of human Mdm2/MdmX interaction; inhibition, % at 8 µM; O15151+Q00987; 3% of 330,000 active; SaOS-2 split-luciferase Mdm2/MdmX complementation, luminescence;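 active = inhibition of at least 50% at 8 µM in the primary screen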
Lmaj promast: reduces viability of Leishmania major promastigotes; resazurin fluorescence viability; inhibition, % at 10 µM; 9% of 200,000 active; AID 1063; in the data active = inhibition above about 50%;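 also: promastigotes grown with compound for 44 hours at 28 °C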
Beta cell apopt: beta cell apoptosis inhibition | 0.8% of 300,000 active | INS-1E cytokine-induced death, ATP luminescence, 48 h; percent of positive-control rescue, neutral wells zero | protection from apoptosis, % (no concentration beside the values);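 active = Every replicate reaches about 75%, or at least half do and their mean reaches it too, limit read from the data; inconclusive = At least half of replicates reach the limit but their mean does not; inactive = Under half of replicates reach the limit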;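 also: higher means more ATP so stronger rescue from cytokine killing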
T cruzi repl: T. cruzi replication inhibition; T. cruzi beta-gal in NIH3T3, luminescence, 90 h; inhibition, % (concentration not given with the values); 1.4% of 300,000 active; AID 1885;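 active = mean inhibition across valid replicates above about 55%, limit read from the data; inconclusive = mean below that limit but half or more replicates reach it; inactive = mean below it, under half of replicates reach it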;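 also: signal also drops with host cell toxicity which is not excluded here; higher percent means less beta-gal luminescence so fewer parasites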
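Test system: β-gal T. cruzi (Tulahuen C4) inside NIH/3T3 cells / Quantity: 5,000 cells/well / Measured by: luminescence from GalScreen with 0.05% NP40, read after 60 min / Medium: DMEM plus 2% FBS / Measure: parasite load inhibition, % / Reagent: Tulahuen C4 trypomastigotes, 5000/well / Schedule: co-culture of at least 90 h after 3 h attachment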
CSC inhib: cancer stem cell inhibition | 1.1% of 300,000 active | inhibition, % at 7.5 µM | cancer stem cell-like cells viability, luminescence; in the data active = inhibition above about 75%; inconclusive = no clear call, values can overlap the other calls; tested in HMLE shEcad cells
SKKanGAS inh: blocks kanamycin growth of S. pyogenes SKKanGAS strain; BacTiter-Glo, 6 h; inhibition, % at 7.5 µM; 1.3% of 300,000 active; AID 1662;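 active = mean replicate score, as percent of positive control median, at least 50; inconclusive = mean below 50 but one replicate at or above 50; inactive = mean and every replicate below 50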;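 also: strain carries kanamycin resistance gene driven by streptokinase promoter and grows in 40 µg/ml kanamycin; loss of luminescence reflects streptokinase promoter inhibition or plain growth inhibition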
Large screens that a line does not name were inactive.

Cn1cc(/C=C(\C#N)C(=O)Nc2ncc(Cc3cccc(Cl)c3)s2)c2ccccc21	Lmaj promast 91
CCOc1ccc(C(=O)NC(=S)Nc2ccc(N3CCCCC3)cc2)cc1[N+](=O)[O-]	Lmaj promast 99
Nc1c(S(=O)(=O)c2ccccc2)c2nc3ccccc3nc2n1Cc1ccco1	Lmaj promast 77
COc1ccc(C(=O)NC(=S)NNC(=O)c2cnccn2)cc1OC	Lmaj promast 100, Beta cell apopt 82
N#Cc1c(C(F)(F)F)cc(-c2ccco2)nc1SCc1ccncc1	T cruzi repl 62
O=C(O)COc1ccccc1/C=N/NC(=O)CSc1nnc(SCc2ccccc2)s1	none (no result: Lmaj promast)
CCCOC(=O)C(=O)NNc1ccccc1	CSC inhib inconclusive
O=C(Nc1cc([N+](=O)[O-])ccc1O)c1cccc(NC(=O)c2ccco2)c1	SKKanGAS inh 53 (no result: Lmaj promast)
CCC(C)C(NC(=O)c1ccccc1NC(=O)c1ccco1)C(=O)NNC(=O)c1ccc(OC)cc1 (stereo not given)	none
COc1cc(NC(=O)Cn2nnc(-c3ccccc3N)n2)cc(OC)c1	Lmaj promast 55
COc1ccc(OC)c(CNC(=O)CCS(=O)(=O)c2ccc3c(c2)oc(=O)n3C)c1	none (no result: Lmaj promast)
CC(C)(C)c1ccc(C2C3=C(CCCC3=O)NC3=C2C(=O)c2ccccc23)cc1 (stereo not given)	Lmaj promast 88 (no result: Beta cell apopt, T cruzi repl, CSC inhib, SKKanGAS inh)
Cc1ccc2cc(C(c3nnnn3C3CCCC3)N3CCN(c4ccccc4)CC3)c(=O)[nH]c2c1 (stereo not given)	Lmaj promast 76
S=c1nc(-c2ccccc2Cl)n(Cc2cccnc2)c2c1CCCC2	none
O=C(Cn1cnc([N+](=O)[O-])n1)NC1CC1	none
COc1ccc(COc2cc(-c3cccc(OC)c3)nc3ccc(NC(=O)C(C)C)cc23)cc1	Lmaj promast 100
COc1cccc(CC(Cc2nc3ccccc3[nH]2)c2nc3ccccc3[nH]2)c1 (stereo not given)	Lmaj promast 69
N#CCCn1cc(C(=O)O)c(-c2ccc3ccccc3c2)n1	none (no result: Lmaj promast)
CC(NC(=S)NCCc1ccccc1)C(c1cccs1)N1CCN(Cc2ccccc2)CC1 (stereo not given)	Lmaj promast 97 (no result: CSC inhib)
CC(C)OC(=O)c1cn(-c2ccccc2)nc1-c1ccco1	T cruzi repl 56
COc1ccc(NC(=O)n2ncc3c(C)cccc32)cc1	none (no result: Lmaj promast)
Cc1cccc(N2CCN(S(=O)(=O)c3ccc4c(c3)NC(=O)CO4)CC2)c1C	none (no result: Lmaj promast)
COc1ccc(N(C(=O)CNC(=O)c2cccs2)C(C(=O)NC2CCCC2)c2cccnc2)cc1 (stereo not given)	none
CCN(CC)S(=O)(=O)c1ccc2c3c(cccc13)C(=O)N2	none
c1ccc(CN2CCOCC2)cc1	none
CCc1ccc(OCC(=O)N/N=C(\C)c2ccc(OC(F)F)cc2)cc1	Lmaj promast 69
Cc1cc(N2C(=O)C(O)=C(C(=O)c3cc4ccccc4o3)C2c2cccs2)no1 (stereo not given)	none (no result: Lmaj promast)
Cc1cc(Cl)c(S(=O)(=O)Nc2cccc(O)c2)cc1OCC(N)=O	Lmaj promast 53
O=C(Nc1cccc(C(F)(F)F)c1)c1cc2c(=O)c3ccccc3oc2nc1C(F)(F)F	Lmaj promast 62, T cruzi repl inconclusive, SKKanGAS inh inconclusive
C=C(C)Cn1c(C)cc(C)c(S(=O)(=O)c2ccc(C)cc2)c1=O	Lmaj promast 68
CCOc1ccc(NS(=O)(=O)c2cc(OCC(N)=O)c(C)cc2Cl)cc1	none
CC(C)(CNC(=O)c1ccc([N+](=O)[O-])c(Cl)c1)CNC(=O)c1ccc([N+](=O)[O-])c(Cl)c1	Lmaj promast 88 (no result: T cruzi repl)
Cc1c(N(C)S(=O)(=O)c2cc(C(=O)N3CCCC3)ccc2Cl)c(=O)n(-c2ccccc2)n1C	none (no result: Lmaj promast)
CCN(Cc1ccncc1)Cc1nc(CC2CC2)no1	none
CC(C)(C)OC(=O)N1CCC(C(=O)NCC2CCCO2)CC1 (stereo not given)	none (no result: Lmaj promast, Beta cell apopt)
Cc1ccc(C(=O)Nc2cccc(C(=O)NCc3ccccc3)c2)o1	Lmaj promast 92
Cc1ccc(Cn2ccc(=O)c(OCc3c(Cl)cccc3Cl)c2C)cc1	Lmaj promast 97, SKKanGAS inh 70
COc1ccc(NC(=S)N(CCCN2CCCCC2)Cc2cccs2)cc1	Lmaj promast 83
Cc1ccc(S(=O)(=O)N(C)c2ccc(N)cc2)cc1	none
COc1ccc(C(=O)COC(=O)c2cnc(C)cn2)c(OC)c1	none (no result: Lmaj promast)
COc1ccc(N2CCN(C(=O)CN(c3cccc(OC)c3)S(=O)(=O)c3ccccc3)CC2)cc1	none (no result: Lmaj promast)
Cc1nc(NC(=O)c2ccccc2)sc1-c1csc(Nc2ccc(Cl)cc2)n1	none
c1ccc2c(C3=NNC(=NC4CCCCC4)SC3)c[nH]c2c1	Lmaj promast 93
CCN1CCCC1CNC(=O)CS(=O)(=O)Cc1nc(-c2ccccc2C)oc1C (stereo not given)	none
CN(C)S(=O)(=O)c1ccc(Cl)c(NC(=O)c2ccncc2)c1	none
Cc1ccc(Sc2ccc(CN3CCCC3)cc2[N+](=O)[O-])cc1	Lmaj promast 82, T cruzi repl 88
O=C(NCCCn1ccnc1)/C(=C\c1ccc(Br)cc1)NC(=O)c1ccccc1F	none (no result: Lmaj promast)
Cc1cccn2c(=O)nc(SCC(=O)N3CCC(C)CC3)nc12	none (no result: Lmaj promast)
COc1ccccc1/C=C/C(=O)OCCCN(C)C	T cruzi repl 66
CCOC(=O)C1(Cc2cccc(OC)c2)CCCN(Cc2c(C)nn(C(C)C)c2C)C1 (stereo not given)	T cruzi repl 64.3 (no result: Lmaj promast)
COc1cc2cc(C(c3nnnn3C3CCCC3)N3CCCCC3)c(=O)[nH]c2cc1OC (stereo not given)	none
COc1ccccc1-c1nnc(SCC(=O)Nc2ccc3[nH]c(=O)[nH]c3c2)n1N	none (no result: Lmaj promast)
CC1(C)CC(=O)C2=C(C1)NC(Nc1nc3ccccc3o1)=NC21CCCCC1	Lmaj promast 59
COc1ccc(C2CC(=O)C3=C(C2)Nc2ncnn2C3c2ccccc2)cc1 (stereo not given)	Lmaj promast 91
Cc1ccc(COc2ccc(/C=N/O)cc2)cc1	Lmaj promast 58 (no result: Beta cell apopt)
O=C(NCc1cccnc1)C(=O)NC1CCCCC1	none
COCCn1c(SCC(=O)Nc2cccc(C)c2)nnc1C(C)C	Lmaj promast 91
CC(NCc1ccc(N(C)C)cc1)C1CC2CCC1C2 (stereo not given)	Lmaj promast 98
CC(=O)c1ccc(N2CCN(S(=O)(=O)c3ccc4c(c3)CC(C)N4C(C)=O)CC2)cc1 (stereo not given)	Beta cell apopt 91 (no result: Lmaj promast)
COc1cc(NC(=O)c2ccc(COc3ccccc3Br)o2)cc(OC)c1OC	Lmaj promast 68 (no result: Beta cell apopt)
CCS(=O)(=O)N1Cc2ccccc2CC1C(=O)Nc1nnc(SCc2ccc(C#N)cc2)s1 (stereo not given)	SKKanGAS inh 59.6
CC(C)c1nc(Cl)c(C#N)c2c1CCCC2	none
Cc1nnc(NC(=O)c2ccc(S(=O)(=O)N(C)Cc3ccccc3)cc2)o1	Lmaj promast 77.2, SKKanGAS inh inconclusive
Cc1ccc(S(=O)(=O)c2c(N)n(CCC(C)C)c3nc4ccccc4nc23)cc1	Lmaj promast 68.7
